For series [1], the target named is T1, Patatin-like phospholipase domain-containing protein 2 (Mus musculus, UniProt Q8BJ56).
T1 sequence (Q8BJ56 whole entry): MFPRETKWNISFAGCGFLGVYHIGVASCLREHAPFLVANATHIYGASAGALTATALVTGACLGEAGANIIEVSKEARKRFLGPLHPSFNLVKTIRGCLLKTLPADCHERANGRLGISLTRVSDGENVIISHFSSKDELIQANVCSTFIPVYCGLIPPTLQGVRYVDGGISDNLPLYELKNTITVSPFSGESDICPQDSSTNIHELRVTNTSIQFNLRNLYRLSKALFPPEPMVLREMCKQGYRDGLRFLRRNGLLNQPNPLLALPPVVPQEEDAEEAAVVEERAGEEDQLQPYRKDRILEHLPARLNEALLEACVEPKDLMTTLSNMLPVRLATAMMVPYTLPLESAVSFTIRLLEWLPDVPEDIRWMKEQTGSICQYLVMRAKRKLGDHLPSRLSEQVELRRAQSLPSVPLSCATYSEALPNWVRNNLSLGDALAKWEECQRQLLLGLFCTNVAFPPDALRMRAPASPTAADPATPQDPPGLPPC
In words: Inhibition of mouse recombinant ATGL expressed in African green monkey COS7 cells assessed as reduction in triglyceride hydrolase activity using radio-labelled triolein substrate incubated for 1 hr by liquid scintillation counting. The series is classed as cell-based, COS-7.

Series [2] concerns Adipose tissue. In words: Inhibition of lipolysis in wild type mouse white adipose tissue fat pads assessed as reduction in fatty acids release at 10 to 200 uM. The class given is functional, tissue-based.
In series [3] the test system is Adipose tissue. In words: Inhibition of lipolysis in hormone-sensitive lipase knock out mouse white adipose tissue fat pads assessed as reduction in fatty acids release at 10 to 200 uM. The class given is functional, tissue-based.
Series [4] concerns Adipose tissue. The experiment in a line: Inhibition of lipolysis in adipose triglyceride lipase knock out mouse white adipose tissue fat pads assessed as reduction in fatty acids release at 10 to 200 uM. The series is classed as functional, tissue-based.
Series [5] has as its target T2, Patatin-like phospholipase domain-containing protein 2 (Mus musculus) (UniProt Q8BJ56).
T2 sequence (whole entry): T1 sequence (Q8BJ56 whole entry)
In words: Inhibition of mouse recombinant ATGL expressed in African green monkey COS7 cells assessed as reduction in triglyceride hydrolase activity at 200 uM using radio-labelled triolein substrate incubated for 1 hr by liquid scintillation counting. The series is classed as cell-based. The settings on record: COS-7. The gist of the method: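 Lysate (20 μg protein) of COS-7 cells transfected with murine ATGL DNA, sonicated in pH 7.0 sucrose/EDTA/DTT/protease-inhibitor buffer and cleared at 1000×g. Mixed 1:1 with radiolabelled triolein emulsion (prepared at 330 μM, 40,000 cpm/nmol, PC/PI, 100 mM potassium phosphate pH 7.0, 5% FA-free BSA) ± 200 μM inhibitor for 1 h at 37 °C. Released FA counted by scintillation after methanol/chloroform/heptane extraction at pH 10.5.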

The target in series [6] is T3, Lipoprotein lipase (Homo sapiens) (UniProt P06858).
T3 sequence (whole entry): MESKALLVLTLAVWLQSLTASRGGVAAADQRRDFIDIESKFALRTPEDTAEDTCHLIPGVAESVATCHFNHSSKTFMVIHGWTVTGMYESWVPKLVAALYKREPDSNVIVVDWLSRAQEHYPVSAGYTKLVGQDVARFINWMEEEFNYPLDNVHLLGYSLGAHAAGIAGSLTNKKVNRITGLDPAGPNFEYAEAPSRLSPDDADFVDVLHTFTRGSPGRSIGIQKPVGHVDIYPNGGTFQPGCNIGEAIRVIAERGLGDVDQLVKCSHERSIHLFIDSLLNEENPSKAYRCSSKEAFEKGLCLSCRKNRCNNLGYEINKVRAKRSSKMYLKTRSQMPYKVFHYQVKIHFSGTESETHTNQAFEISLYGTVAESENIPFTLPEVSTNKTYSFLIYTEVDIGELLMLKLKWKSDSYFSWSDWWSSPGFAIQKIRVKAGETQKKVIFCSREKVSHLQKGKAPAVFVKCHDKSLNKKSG
The experiment in a line: Inhibition of lipoprotein lipase (unknown origin) at 100 uM incubated for 1 hr. The gist of the method: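 Purified recombinant LPL (2 μl) was incubated with radiolabelled triolein emulsion, with or without inhibitor, for 1 h at 37 °C. The emulsion was prepared at 330 μM triolein with PC/PI in pH 7.0 phosphate and 5% BSA. Liberated fatty acids were extracted into the alkaline upper phase and quantified by liquid scintillation counting.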

Series [7] is described as follows: Toxicity in mouse AML-12 cells at 1 to 200 uM by Tox4 test. The settings on record: aml-12, 200 µM. The class given is cell-based.
In series [8] the target is T4, Monoglyceride lipase (Homo sapiens) (UniProt Q99685).
T4 sequence (whole entry): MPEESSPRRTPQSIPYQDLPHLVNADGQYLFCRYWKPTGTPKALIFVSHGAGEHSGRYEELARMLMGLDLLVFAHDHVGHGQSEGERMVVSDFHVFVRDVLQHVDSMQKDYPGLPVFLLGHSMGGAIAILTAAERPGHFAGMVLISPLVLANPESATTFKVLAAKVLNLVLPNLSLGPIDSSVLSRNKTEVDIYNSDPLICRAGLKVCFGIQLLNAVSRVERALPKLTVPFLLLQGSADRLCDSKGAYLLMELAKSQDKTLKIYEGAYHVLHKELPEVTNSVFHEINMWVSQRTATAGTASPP
In words: Inhibition of monoglyceride lipase (unknown origin) at 100 uM incubated for 1 hr.

Activity calls are given as the source filed them. No cut-off for these calls is given here.

Usually IC50 stands for the concentration that inhibits the measured activity by half.

For the compound `Oc1ccc(/C=N/N2CCN(c3ccncc3)CC2)c(O)c1`, the 50% inhibitory concentration (IC50) in series [1] is above 200 µM.

Turning to `Oc1ccc(/C=N/N2CCC(Cc3ccccc3)CC2)c(O)c1`, in series [1], the IC50 is above 200 µM.

As to `C(=N\N1CCN(c2ccccc2)CC1)/c1ccccn1`, the IC50 in series [1] is above 200 µM.

`Oc1ccc(/C=N/N2CCN(c3ccccc3)CC2)cc1`: in series [1], the IC50 turned out to be 50 µM.

Consider `CCCC/C=N/N1CCN(c2ccccc2)CC1`, for which the IC50 in series [1] is above 200 µM.

Regarding `C(=N\N1CCN(c2ccccc2)CC1)/C1CCCCC1`, the half-inhibitory concentration (IC50) in series [1] was 200 µM.

`C(=N\N1CCN(c2ccccc2)CC1)/c1ccc2c(c1)OCO2`: the IC50 in series [1] is above 200 µM.

As for `Oc1ccc(/C=N/N2CCN(C3CCCCC3)CC2)c(O)c1`, the IC50 in series [1] was above 200 µM.

As to `COc1ccc(NC(=O)N2CCN(c3ccccc3)CC2)cc1OC`, in series [1], the concentration for half-maximal inhibition (IC50) is above 200 µM.

Consider `Oc1cccc(/C=N/N2CCN(c3ccccc3)CC2)c1`, for which, in series [1], the half-maximal inhibitory concentration (IC50) is 70 µM.

For the compound `CCC/C=C/C=N/N1CCN(c2ccccc2)CC1`, the concentration for half-maximal inhibition (IC50) in series [1] is above 200 µM.

On to `C(=N\N1CCN(c2ccccc2)CC1)/c1ccc2ccccc2n1`, for which the concentration for half-maximal inhibition (IC50) in series [1] is above 200 µM.

With `Oc1ccc(CN2CCN(c3ccccc3)CC2)cc1O`, in series [1], the IC50 was above 200 µM.

In the case of `Oc1ccc(/C=N/N2CCN(c3ccccc3)CC2)cc1O`, the inhibition entry in series [2], in series [3] and in series [4] was “Active” each time.

`CCOC(=O)c1nn(-c2ccc(N(C)C)cc2)cc1O`: the IC50 in series [1] stood at 120 µM.

Regarding `C(=N\N1CCN(c2ccccc2)CC1)/c1ccc2ccccc2c1`, in series [1], the IC50 was above 200 µM.

For `Oc1ccc(/C=N/N2CCN(CCc3ccccc3)CC2)c(O)c1`, the half-maximal inhibitory concentration (IC50) in series [1] was above 200 µM.

For `Oc1ccccc1/C=N/N1CCN(c2ccccc2)CC1`, in series [1], the IC50 was 75 µM.

On to `C(=N\N1CCN(c2ccccc2)CC1)/c1ccc2c(c1)OCCO2`, for which the IC50 in series [1] was above 200 µM.

Take `C(=N\N1CCN(c2ccccc2)CC1)/c1cccc2ccccc12`: in series [1], the IC50 worked out at 200 µM.

For `O=[N+]([O-])c1ccccc1/C=N/N1CCN(c2ccccc2)CC1`, the half-maximal inhibitory concentration (IC50) in series [1] was determined as 180 µM.

In the case of `COc1cc(/C=N/N2CCN(c3ccccc3)CC2)ccc1O`, the IC50 in series [1] was found to be 60 µM.

Consider `N#Cc1ccccc1/C=N/N1CCN(c2ccccc2)CC1`, for which the IC50 in series [1] was determined as 120 µM. In series [5], the Efficacy amounted to 60%.

Regarding `COc1ccc(C(=O)NN2CCN(c3ccccc3)CC2)cc1OC`, the IC50 in series [1] was above 200 µM.

As for `Oc1ccc(/C=N/N2CCN(C3CCCC3)CC2)c(O)c1`, the IC50 in series [1] was above 200 µM.

Take `Brc1ccccc1/C=N/N1CCN(c2ccccc2)CC1`: the IC50 in series [1] is above 150 µM.

With `Oc1ccc(/C=N/N2CCCN(c3ccccc3)CC2)c(O)c1`, the IC50 in series [1] is above 200 µM.

Regarding `CN(CCO)c1ccc(/C=N/N2CCN(c3ccccc3)CC2)cc1`, in series [1], the IC50 is above 200 µM.

Take `Oc1ccc(/C=N/N2CCN(Cc3ccccc3)CC2)c(O)c1`: the concentration for half-maximal inhibition (IC50) in series [1] was above 200 µM.

As to `CCCOc1cccc(/C=N/N2CCN(c3ccccc3)CC2)c1`, in series [1], the concentration for half-maximal inhibition (IC50) was above 200 µM. For the same compound, in series [5], the Efficacy was 14%.

Regarding `Cc1ccc(/C=N/N2CCN(c3ccccc3)CC2)cc1`, the half-inhibitory concentration (IC50) in series [1] is above 200 µM.

Take `O=c1[nH]c2ccc(/C=N/N3CCN(c4ccccc4)CC3)cc2[nH]1`: in series [1], the half-maximal inhibitory concentration (IC50) is above 200 µM.

With `CN(C)c1ccc(/C=N/N2CCN(c3ccccc3)CC2)cc1`, in series [1], the 50% inhibitory concentration (IC50) was above 200 µM.

For the compound `COc1ccc(/C=N/N2CCN(c3ccccc3)CC2)cc1O`, in series [1], the IC50 turned out to be 80 µM.

As to `C(=N\N1CCN(c2ccccc2)CC1)/c1cccc(Oc2ccccc2)c1`, the IC50 in series [1] is above 200 µM. Besides, in series [5], the Efficacy came to 24%.

As to `Oc1ccc(/C=N/N2CCN(c3ccccc3)CC2)c(O)c1`, the inhibition result in series [2], in series [3] and in series [4] was “Active” throughout. Moreover, the inhibition entry in series [6] and in series [8] was “inactive” in each case. Also, the Activity entry in series [7] was “Toxic”.

For `Clc1ccc(/C=N/N2CCN(c3ccccc3)CC2)cc1Cl`, in series [1], the half-maximal inhibitory concentration (IC50) was above 200 µM.

Turning to `COc1ccc(/C=N/N2CCN(c3ccccc3)CC2)cc1OC`, the IC50 in series [1] was determined as 100 µM.

For `C(=N\N1CCN(c2ccccc2)CC1)/c1cccnc1`, in series [1], the IC50 is above 200 µM.

Regarding `Clc1ccc(/C=N/N2CCN(c3ccccc3)CC2)c(Cl)c1`, the IC50 in series [1] was above 200 µM.

`C1=C(/C=N/N2CCN(c3ccccc3)CC2)CCCC1`: in series [1], the half-inhibitory concentration (IC50) was 130 µM.

For `CC(=O)Nc1ccc(/C=N/N2CCN(c3ccccc3)CC2)cc1`, in series [1], the IC50 is above 200 µM.

As to `COc1cc(OC)c(OC)cc1/C=N/N1CCN(c2ccccc2)CC1`, the IC50 in series [1] was above 200 µM.

In the case of `COc1cc(/C=N/N2CCN(c3ccccc3)CC2)cc(OC)c1OC`, the half-maximal inhibitory concentration (IC50) in series [1] is above 200 µM.

Take `Cc1cccc(N2CCN(/N=C/c3ccc(O)cc3O)CC2)c1`: in series [1], the half-inhibitory concentration (IC50) was above 200 µM.

Consider `C(=N\N1CCN(c2ccccc2)CC1)/c1ccncc1`, for which the IC50 in series [1] was determined as 140 µM.

The values are drawn from ChEMBL document CHEMBL3425459, “Structure-activity studies in the development of a hydrazone based inhibitor of adipose-triglyceride lipase (ATGL)” (Bioorg Med Chem, 2015).
